Measured values collected from several papers.
Read-out: metabolic stability
Host: human

SMILES	test system	setting	quantity	result
Cc1ccc(-c2csc(CNC(=O)[C@H]3CCCN(C(=O)[C@H]4CCC(C)(C)O4)[C@H]3C)n2)cn1	liver microsomes	0.5 µM	microsomal CLint	155 µL/min/mg
O=c1c2ccc(OCc3ccc(OC(F)(F)F)cc3)cc2[nH]c2cc(Cl)cc(F)c12	liver microsomes	1 µM, pH 7.4	microsomal CLint	14.9 µL/min/mg
C=CCn1c(=O)c2cnc(Nc3ccc(N4CCN(C)CC4)cc3)nc2n1-c1cccc(C(C)(C)O)n1	liver microsomes		scaled CLint	77 mL/min/kg
C[C@]1(O)CCCN(c2nc(Nc3ccc(S(=O)(=O)N[C@H]4CC[C@H](CN5CCN(c6ccc(C7CCC(=O)NC7=O)c(F)c6)CC5)CC4)cc3F)ncc2C(F)(F)F)C1 (stereo partly drawn)	liver microsomes	1 µM	scaled CLint	< 14 mL/min/kg
CCONC(=O)N1CCC[C@H](C(=O)NCc2nc(-c3ccc(C#N)cc3)cs2)C1	liver microsomes	0.5 µM	scaled CLint	11 mL/min/kg
CNc1ccc(C(N)=O)cn1	hepatocytes	1 µM, pH 7.4	hepatocyte CLint	3 µL/min/10⁶ cells
O=c1c2ccc(OC3CCNCC3)cc2[nH]c2cc(F)cc(Cl)c12	liver microsomes	1 µM, pH 7.4	microsomal CLint	13.9 µL/min/mg
CNS(=O)(=O)c1ccc(Nc2ncc(C(F)(F)F)c(N3CCC[C@](C)(O)C3)n2)c(C)c1	liver microsomes	1 µM	scaled CLint	29 mL/min/kg
C[C@H](O)c1ccc(NS(=O)(=O)c2ccc(OCC3CCC3)c(Cl)c2)c2nn(C)cc12	hepatocytes	1 µM	hepatocyte CLint	167 µL/min/10⁶ cells
CCCN(CCC)CCOc1ccc2c(=O)c3c([nH]c2c1)CCCC3	liver microsomes	1 µM, pH 7.4	microsomal CLint	17.5 µL/min/mg
NCCOCC(=O)N1CCC[C@H](C(=O)NCc2nc(-c3ccc(C(F)(F)F)cc3)cs2)C1	hepatocytes	0.5 µM	scaled CLint	< 3.4 mL/min/kg
Cc1cc(S(=O)(=O)NC2CC(N3CCN(CC4CCN(c5cccc6c5n(C)c(=O)n6C5CCC(=O)NC5=O)CC4)C4(CC4)C3)C2)ccc1Nc1ncc(C(F)(F)F)c(N2CCC[C@](C)(O)C2)n1 (stereo partly drawn)	liver microsomes	1 µM	scaled CLint	34 mL/min/kg
CNC(C)(C)COCC(=O)N1CCC[C@H](C(=O)NCc2nc(-c3ccc(C(F)(F)F)cc3)cs2)C1	liver microsomes	0.5 µM	microsomal CLint	12 µL/min/mg
Cc1cc(S(=O)(=O)NC2CC(N3CCN(CC4CCN(c5ccc(NC6CCC(=O)NC6=O)cc5C)CC4)CC3)C2)ccc1Nc1ncc(C(F)(F)F)c(N2CCC[C@](C)(O)C2)n1 (stereo partly drawn)	liver microsomes	1 µM	scaled CLint	15 mL/min/kg
COCC(=O)N1CCC[C@H](C(=O)NCc2nc(-c3ccccc3)cs2)C1	hepatocytes	0.5 µM	scaled CLint	29 mL/min/kg
CC(C)(C)OC(=O)N1CCC(Oc2ccc3c(=O)c4c(Cl)cc(F)cc4[nH]c3c2)CC1	liver microsomes	1 µM, pH 7.4	microsomal CLint	7.13 µL/min/mg
Cc1cc(S(=O)(=O)N[C@]2(C)C[C@@H](N3CCN(CC4CCN(c5ccc6c(c5F)n(C)c(=O)n6C5CCC(=O)NC5=O)CC4)CC3)C2)ccc1Nc1ncc(C(F)(F)F)c(N2CCC[C@](C)(O)C2)n1 (stereo partly drawn)	liver microsomes	1 µM	scaled CLint	120 mL/min/kg
CC(C)(N)COCC(=O)N1CCC[C@H](C(=O)NCc2nc(-c3ccc(C(F)(F)F)cc3)cs2)C1	liver microsomes	0.5 µM	microsomal CLint	< 3 µL/min/mg
C[C@]1(O)CCCN(c2nc(Nc3ccc(S(=O)(=O)N[C@H]4CC[C@H](CN5CCN(c6ccc(C7CCC(=O)NC7=O)cc6F)CC5)CC4)cc3F)ncc2C(F)(F)F)C1 (stereo partly drawn)	liver microsomes	1 µM	scaled CLint	< 14 mL/min/kg
O=c1c2c([nH]c3cc(OCc4ccc(OC(F)(F)F)cc4)ccc13)CCCC2	liver microsomes	1 µM, pH 7.4	microsomal CLint	36.5 µL/min/mg
CNS(=O)(=O)c1ccc(Nc2ncc(C(F)(F)F)c([C@H]3CC[C@](C)(O)CC3)n2)c(C)c1	liver microsomes	1 µM	scaled CLint	< 14 mL/min/kg
CCCCN(CCCC)CCCOc1ccc2c(=O)c3c([nH]c2c1)CCCC3	liver microsomes	1 µM, pH 7.4	microsomal CLint	91.8 µL/min/mg
COCC(=O)N1CCC[C@H](C(=O)NCc2nc(-c3ccc(OC(F)(F)F)cc3)cs2)C1	liver microsomes	0.5 µM	microsomal CLint	37 µL/min/mg
O=c1c2ccc(OCc3ccc(C(F)(F)F)cc3)cc2[nH]c2cc(Cl)cc(F)c12	liver microsomes	1 µM, pH 7.4	microsomal CLint	6.71 µL/min/mg
CCOCC(=O)N1CCC[C@H](C(=O)NCc2nc(-c3ccc(C)nc3)cs2)C1	hepatocytes	0.5 µM	scaled CLint	33 mL/min/kg
Cc1cc(S(=O)(=O)NC2CC(N3CCN(CC4CCN(c5cccc6c5n(C)c(=O)n6C5CCC(=O)NC5=O)CC4)CC3)C2)ccc1Nc1ncc(C(F)(F)F)c(N2CCC[C@](C)(O)C2)n1 (stereo partly drawn)	liver microsomes	1 µM	scaled CLint	< 14 mL/min/kg
O=c1c2cccc(Oc3ccc(OC(F)(F)F)cc3)c2[nH]c2cc(Cl)cc(F)c12	liver microsomes	1 µM, pH 7.4	microsomal CLint	6.75 µL/min/mg
